Laboratory results from PMC6583781 (Journal of medicinal chemistry, 2019).

Key:
APE1 = APE1 (Homo sapiens, UniProt P27695); assay: APE1 endonuclease; format: biochemical
In short: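 Purified full-length APE1 (0.25-1.25 nM) added to 50 nM duplex substrate (6-FAM strand with tetrahydrofuran AP-site mimic annealed to a quencher strand) in 50 mM Tris, 1 mM MgCl2, 50 mM NaCl, pH 7.5. Compounds in triplicate, 10-point 1:2 dilutions from 100 μM. Fluorescence read kinetically at five 1-min intervals immediately; reaction rate compared with DMSO vehicle.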

Pa02c cells = assay: Cell cytotoxicity assay; format: cell-based; settings: Homo sapiens, 48 h, read-out: PaO2c EC50
In short: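 Low-passage patient-derived pancreatic Pa02c cells, kept in DMEM with 10% FBS. Plated at 2000 cells/well in poly-D-lysine-treated plates and grown overnight at 37 °C, 5% CO2. Test compound in 5% FBS DMEM, 5-point 1:2 serial dilution from 100 µM, with DMSO vehicle and drug-background wells, for 48 h. Medium then refreshed and Alamar Blue added (10% final) for 4 h. Fluorescence read, background-subtracted, normalized to media alone.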

Chain of APE1 (P27695 whole entry): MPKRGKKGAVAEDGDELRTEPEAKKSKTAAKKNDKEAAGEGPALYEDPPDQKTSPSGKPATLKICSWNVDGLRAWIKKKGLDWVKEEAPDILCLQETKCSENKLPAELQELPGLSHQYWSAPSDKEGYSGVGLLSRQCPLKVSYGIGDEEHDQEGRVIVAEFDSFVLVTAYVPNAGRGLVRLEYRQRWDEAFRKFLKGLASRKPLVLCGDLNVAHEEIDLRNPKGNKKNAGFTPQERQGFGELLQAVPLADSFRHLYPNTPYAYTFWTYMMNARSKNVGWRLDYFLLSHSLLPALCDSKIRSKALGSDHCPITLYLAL

Cc1ccc(S(=O)(=O)n2cccc2[C@@H]2NC(=O)[C@H](Cc3c[nH]c4ccccc34)NC(=O)CCNC(=O)C/C=C/[C@@H]2C)cc1 [Compound 19, (3S,13S,14R,E)-3-((1H-Indol-3-yl)methyl)-13-methyl-14-(1-tosyl-1H-pyrrol-2-yl)-1,4,8-triazacyclotetradec-11-ene-2,5,9-trione]
IC50 (APE1): 16.9 µM

Cc1ccc(S(=O)(=O)n2cccc2[C@@H]2NC(=O)[C@H](Cc3c[nH]c4ccccc34)NC(=O)C[C@H](CCc3ccccc3)NC(=O)C/C=C/[C@@H]2C)cc1 [Compound 20, (3S,7S,13S,14R,E)-3-((1H-Indol-3-yl)methyl)-13-methyl-7-phenethyl-14-(1-tosyl-1H-pyrrol-2-yl)-1,4,8-triazacyclotetradec-11-ene-2,5,9-trione]
EC50 (Pa02c cells): > 100 µM

Cc1ccc(S(=O)(=O)n2cccc2[C@@H]2NC(=O)[C@H](Cc3c[nH]c4ccccc34)NC(=O)C[C@@H](CCc3ccccc3)NC(=O)C/C=C/[C@@H]2C)cc1 [Compound 21, (3S,7R,13S,14R,E)-3-((1H-Indol-3-yl)methyl)-13-methyl-7-phenethyl-14-(1-tosyl-1H-pyrrol-2-yl)-1,4,8-triazacyclotetradec-11-ene-2,5,9-trione]
EC50 (Pa02c cells): > 100 µM
